Experimental data reported in ChEMBL document CHEMBL1799977, “Discovery of MK-0952, a selective PDE4 inhibitor for the treatment of long-term memory loss and mild cognitive impairment” (Bioorg Med Chem Lett, 2010).
pIC50: −log10 of the molar value. Activity calls are given as the source filed them. The calls are words filed in the database; no cut-off is given here.

Legend:
[1] = Ratio IC50 for PDE4 activity in human whole blood to IC50 for PDE4; format: tissue-based
In short: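 Ratio of two IC50s. The numerator is from human whole blood stimulated with LPS, read as inhibition of TNF-α release. The denominator (PDE4QT) is the mean of the IC50s on the PDE4A, B and D catalytic domains. These were expressed as GST constructs in Sf9 cells by baculovirus. Each IC50 is the average of at least two experiments.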

[2] = molecular target: 3',5'-cyclic-AMP phosphodiesterase 4A (Homo sapiens, UniProt P27815); experiment: Inhibition of PDE4A; conditions: pooled result: one value given for 3 cell lines, strains, targets or settings
Sequence of 3',5'-cyclic-AMP phosphodiesterase 4A (P27815 whole entry, the tested form may be a part): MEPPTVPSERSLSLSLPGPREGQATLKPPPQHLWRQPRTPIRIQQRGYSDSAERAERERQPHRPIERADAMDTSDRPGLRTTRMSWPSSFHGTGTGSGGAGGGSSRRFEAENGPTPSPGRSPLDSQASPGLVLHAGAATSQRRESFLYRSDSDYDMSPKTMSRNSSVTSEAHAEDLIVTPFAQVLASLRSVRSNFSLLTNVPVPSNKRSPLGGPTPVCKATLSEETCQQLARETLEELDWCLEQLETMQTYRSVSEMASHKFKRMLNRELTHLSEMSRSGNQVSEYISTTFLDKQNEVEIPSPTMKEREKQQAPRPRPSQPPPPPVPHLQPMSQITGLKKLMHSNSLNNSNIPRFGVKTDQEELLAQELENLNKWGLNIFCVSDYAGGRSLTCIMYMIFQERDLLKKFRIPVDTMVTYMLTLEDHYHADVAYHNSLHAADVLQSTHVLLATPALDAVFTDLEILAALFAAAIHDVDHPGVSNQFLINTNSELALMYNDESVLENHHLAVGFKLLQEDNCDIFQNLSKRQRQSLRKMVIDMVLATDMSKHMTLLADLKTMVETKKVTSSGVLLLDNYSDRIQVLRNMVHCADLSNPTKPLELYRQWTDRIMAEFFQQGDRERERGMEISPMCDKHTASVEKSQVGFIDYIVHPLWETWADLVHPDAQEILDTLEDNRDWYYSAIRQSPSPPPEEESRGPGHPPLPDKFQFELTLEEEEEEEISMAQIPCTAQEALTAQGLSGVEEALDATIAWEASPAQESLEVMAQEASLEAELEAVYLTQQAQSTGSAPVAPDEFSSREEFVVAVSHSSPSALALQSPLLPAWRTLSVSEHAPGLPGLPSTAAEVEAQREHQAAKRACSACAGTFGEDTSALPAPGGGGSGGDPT
In short: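 Catalytic domains of PDE4A, B and D expressed as GST constructs in SF9 cells (baculovirus). IC50s are averages of at least two experiments.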

[3] = (§1) Oral bioavailability in Sprague-Dawley rat at 10 mg/kg; format: ADME, organism-based; conditions: Sprague-Dawley, in vivo
Phosphodiesterase 4 = Phosphodiesterase 4 (Homo sapiens, UniProt P27815+Q08499+Q07343+Q08493); experiment: Inhibition of PDE4 activity in human whole blood assessed as inhibition of LPS-induced TNF-alpha release
[4] = (§2) Half life in Sprague-Dawley rat at 10 mg/kg, po and 5 mg/kg, iv; format: ADME, organism-based; conditions: Sprague-Dawley, in vivo
Rattus norvegicus [5] = experiment: as §1; format: ADME, organism-based; conditions: in vivo
Rattus norvegicus [6] = experiment: as §2; format: ADME, organism-based; conditions: in vivo
[7] = Drug level in rat brain at 0.1 mg/kg, po measured 90 mins post dose; format: ADME, organism-based; parameters: dose 0.1 mg/kg, route oral; conditions: read-out: Drug uptake
[8] = Drug level in rat plasma at 10 mg/kg, po measured 90 mins post dose; format: ADME, organism-based; parameters: dose 10 mg/kg, route oral
[9] = Drug level in rat plasma at 0.5 mg/kg, po measured 90 mins post dose; format: ADME, organism-based; parameters: dose 0.5 mg/kg, route oral
[10] = Drug level in rat plasma at 1 mg/kg, po measured 90 mins post dose; format: ADME, organism-based; parameters: dose 1 mg/kg, route oral
[11] = Drug level in rat brain at 0.5 mg/kg, po measured 90 mins post dose; format: ADME, organism-based; parameters: dose 0.5 mg/kg, route oral; conditions: read-out: Drug uptake
[12] = Drug level in rat plasma at 5 mg/kg, po measured 90 mins post dose; format: ADME, organism-based; parameters: dose 5 mg/kg, route oral
[13] = Drug level in rat brain at 5 mg/kg, po measured 90 mins post dose; format: ADME, organism-based; parameters: dose 5 mg/kg, route oral; conditions: read-out: Drug uptake
[14] = Drug level in rat brain at 1 mg/kg, po measured 90 mins post dose; format: ADME, organism-based; parameters: dose 1 mg/kg, route oral; conditions: read-out: Drug uptake
[15] = Drug level in rat plasma at 0.1 mg/kg, po measured 90 mins post dose; format: ADME, organism-based; parameters: dose 0.1 mg/kg, route oral
[16] = Drug level in rat brain at 10 mg/kg, po measured 90 mins post dose; format: ADME, organism-based; parameters: dose 10 mg/kg, route oral; conditions: read-out: Drug uptake
Rattus norvegicus [17] = experiment: Cognitive enhancing effect in Lister rat assessed as recognition of novel object at 0.1 mg/kg, po pretreated 90 mins before sample phase by novel object recognition test; format: functional, organism-based; parameters: dose 0.1 mg/kg
In short: (§3)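 Novel object recognition in rats. Oral dosing in 0.5% methocel 90 min before the sample trial, which ended at 25 s of exploration or 3 min. Choice trial followed with a familiar and a novel object. d2 score = (novel − familiar)/total exploration. n = 21–24; Newman–Keuls test.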

Rattus norvegicus [18] = experiment: Cognitive enhancing effect in Lister rat assessed as recognition of novel object at 0.01 mg/kg, po pretreated 90 mins before sample phase by novel object recognition test; format: functional, organism-based; parameters: dose 0.01 mg/kg; in short: as §3

SMILES | pIC50 [2] | bioavailability [3] [%] | IC50 (Phosphodiesterase 4) [nM] | half-life [4] [h] | Ratio IC50 [1] | also measured
O=C(NC1CC1)c1cn(-c2cccc(-c3ccccc3C3CC3C(=O)O)c2)c2ncccc2c1=O (racemic) | 8.34 | 35 | 1300 | 4.7 | 282 | 
O=C(NC1CC1)c1cn(-c2cccc(-c3ccc(C4CC4C(=O)O)cc3)c2)c2ncccc2c1=O (racemic) [listing 1 of 2 here] |  |  |  |  | 526 | 
O=C(NC1CC1)c1cn(-c2cccc(-c3ccc(C4CC4C(=O)O)cc3)c2)c2ncccc2c1=O (cis isomer) [listing 1 of 2 here] |  |  |  |  | 100 | 
CC(C)(C)NC(=O)c1cn(-c2cccc(-c3ccc(C4CC4C(=O)O)cc3)c2)c2ncccc2c1=O (racemic) | 7.49 |  | > 40000 |  | > 1140 | 
O=C(NC1CC1)c1cn(-c2cccc(-c3ccc([C@@H]4C[C@H]4C(=O)O)cc3)c2)c2ncccc2c1=O | 9.00 |  | 1000 |  | 1000 | 
O=C(NC1CC1)c1cn(-c2cccc(-c3ccc([C@@H]4C[C@H]4C(=O)[O-])c(F)c3)c2)c2ncccc2c1=O.[Na+] |  |  |  |  |  | concentration at 1.5 h [7]: 12 nM; concentration at 1.5 h [8]: 18800 nM; concentration at 1.5 h [9]: 1340 nM; concentration at 1.5 h [10]: 3410 nM; concentration at 1.5 h [11]: 47 nM; concentration at 1.5 h [12]: 8190 nM; concentration at 1.5 h [13]: 290 nM; concentration at 1.5 h [14]: 110 nM; concentration at 1.5 h [15]: 590 nM; concentration at 1.5 h [16]: 590 nM
O=C(NC1CC1)c1cn(-c2cccc(-c3ccc(C4CC4C(=O)O)cc3)c2)c2ncccc2c1=O (cis isomer) [listing 2 of 2 here] | 8.80 |  | 160 |  |  | F (Rattus norvegicus [5]): 30%; t1/2 (Rattus norvegicus [6]): 3.9 h
O=C(NC1CC1)c1cn(-c2cccc(-c3ccc([C@@H]4C[C@H]4C(=O)O)c(F)c3)c2)c2ncccc2c1=O |  |  |  |  | 1040 | Activity (Rattus norvegicus [17]): Active; Activity (Rattus norvegicus [18]): Active
O=C(NC1(O)CC1)c1cn(-c2cccc(-c3ccc(C4CC4C(=O)O)cc3)c2)c2ncccc2c1=O (racemic) | 7.77 |  | 6400 |  | 376 | 

More lines, in order of rising pIC50 [2], values ahead:

pIC50 [2] | bioavailability [3] [%] | IC50 (Phosphodiesterase 4) [nM] | half-life [4] [h] | SMILES | Ratio IC50 [1] | also measured
9.06 | 30 | 610 | 6.1 | CC(C)(Cc1ccc(-c2cccc(-n3cc(C(=O)NC4CC4)c(=O)c4cccnc43)c2)cc1)C(=O)O | 693 | 
9.07 | 62 | 75 | 5.1 | CC(C)(CC(=O)O)c1ccc(-c2cccc(-n3cc(C(=O)NC4CC4)c(=O)c4cccnc43)c2)cc1 | 88 | 
9.18 |  | 230 |  | O=C(NC1CC1)c1cn(-c2cccc(-c3ccc([C@H]4C[C@@H]4C(=O)O)cc3)c2)c2ncccc2c1=O | 350 | 
9.24 | 58 | 280 | 4.1 | CC1(NC(=O)c2cn(-c3cccc(-c4ccc(C5CC5C(=O)O)cc4)c3)c3ncccc3c2=O)CC1 (racemic) | 482 | 
9.24 |  | 300 |  | O=C(NC1CC1)c1cn(-c2cccc(-c3ccc(C4CC4C(=O)O)cc3)c2)c2ncccc2c1=O (racemic) [listing 2 of 2 here] |  | F (Rattus norvegicus [5]): 78%; t1/2 (Rattus norvegicus [6]): 1.7 h
9.26 | 5 | > 5000 | 2.4 | O=C(NC1CC1)c1cn(-c2cccc(-c3ccc(C4CC4c4nnn[nH]4)cc3)c2)c2ncccc2c1=O (racemic) | > 9090 | 
9.27 | 100 | 110 | 1 | O=C(NC1CC1)c1cn(-c2cccc(-c3cccc(C4CC4C(=O)O)c3)c2)c2ncccc2c1=O (racemic) | 203 | 
9.27 |  | 1400 |  | CC(C)(c1cc(-c2cccc(-c3ccc(C4CC4C(=O)O)cc3)c2)c2ncccc2c1)S(C)(=O)=O (single isomer, unassigned; enantiomer A) |  | 
9.28 | 20 | 220 | 2.4 | O=C(NC1CCC1)c1cn(-c2cccc(-c3ccc(C4CC4C(=O)O)cc3)c2)c2ncccc2c1=O (racemic) | 432 | 
9.29 | 25 | 510 | 3.2 | O=C(NCC(F)(F)F)c1cn(-c2cccc(-c3ccc(C4CC4C(=O)O)cc3)c2)c2ncccc2c1=O (racemic) | 1080 | 
9.34 |  | 150 |  | O=C(NC1CC1)c1cn(-c2cccc(-c3ccc([C@H]4C[C@@H]4C(=O)O)c(F)c3)c2)c2ncccc2c1=O | 330 | 
9.46 |  | 200 |  | O=C(NCC1CC1)c1cn(-c2cccc(-c3ccc(C4CC4C(=O)O)cc3)c2)c2ncccc2c1=O (racemic) | 571 | 
9.49 |  | 600 |  | CC(C)(c1cc(-c2cccc(-c3ccc(C4CC4C(=O)O)cc3)c2)c2ncccc2c1)S(C)(=O)=O (single isomer, unassigned; enantiomer B) |  | 
